What was measured:
[1] = target: Histamine H3 receptor (Homo sapiens, UniProt Q9Y5N1); assay: Displacement of [3H]histamine from human H3 receptor expressed in HEK cell membranes; design: species or system HEK293
[2] = target: T1, Histamine H4 receptor (Homo sapiens, UniProt Q9H3N8); assay: Antagonist activity at human H4 receptor expressed in HEK293T cells assessed as inhibition of histamine-induced [35S]GTPgammaS binding; format: functional, cell-based, HEK-293T
[3] = target: Histamine H1 receptor (Homo sapiens, UniProt P35367); assay: Displacement of [3H]histamine from human H1 receptor expressed in HEK cell membranes; design: species or system HEK293
[4] = target: Histamine H2 receptor (Homo sapiens) (UniProt P25021); assay: Displacement of cimetidine from H2 receptor at 10 uM
Outline: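 Single test concentration of 10 μM, run in duplicate. Result given as percentage displacement of cimetidine binding at the H2 receptor; assay carried out by a contract laboratory.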

[5] = target: T1, Histamine H4 receptor; assay: Displacement of [3H]histamine from human H4 receptor expressed in HEK cell membranes; design: species or system HEK293
[6] = target: T1, Histamine H4 receptor
[7] = target: T2, Histamine H4 receptor (Mus musculus, UniProt Q91ZY2); assay: Displacement of [3H]histamine from mouse H4R
T2 sequence (Q91ZY2 whole entry): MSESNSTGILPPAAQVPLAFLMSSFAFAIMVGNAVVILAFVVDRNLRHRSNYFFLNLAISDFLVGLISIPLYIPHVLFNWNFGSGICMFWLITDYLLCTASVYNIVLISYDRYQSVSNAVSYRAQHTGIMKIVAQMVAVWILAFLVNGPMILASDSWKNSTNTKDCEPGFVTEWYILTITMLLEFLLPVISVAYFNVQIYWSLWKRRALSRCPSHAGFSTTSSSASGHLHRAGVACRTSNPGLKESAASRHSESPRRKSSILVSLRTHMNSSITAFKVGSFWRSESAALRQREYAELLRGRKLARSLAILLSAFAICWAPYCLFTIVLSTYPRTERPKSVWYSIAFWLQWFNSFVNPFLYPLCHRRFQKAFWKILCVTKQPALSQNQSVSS

[8] = target: Histamine H4 receptor (Rattus norvegicus, UniProt Q91ZY1); assay: Displacement of [3H]histamine from rat H4R
[9] = Metabolic stability in rat liver microsomes assessed as compound remaining after 60 mins; format: ADME, Microsome; settings: read-out: Stability
Outline: (§1)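 Liver microsomes (human, mouse or rat) incubated with compound for 60 min. Read-out is percentage of parent compound remaining; assay carried out by a contract laboratory.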

[10] = target: Histamine H3 receptor (Rattus norvegicus, UniProt Q9QYN8); assay: Displacement of [3H]histamine from rat H3R
[11] = target: Histamine H3 receptor (Mus musculus, UniProt P58406); assay: Displacement of [3H]histamine from mouse H3R
[12] = Metabolic stability in mouse liver microsomes assessed as compound remaining after 60 mins; format: ADME, Microsome; settings: read-out: Stability; outline: as §1
[13] = Metabolic stability in human liver microsomes assessed as compound remaining after 60 mins; format: ADME, Microsome; settings: read-out: Stability; outline: as §1
[14] = Half life in mouse; format: ADME, organism-based; settings: in vivo
[15] = Oral bioavailability in mouse; format: ADME, organism-based; settings: in vivo
[16] = target: Histamine H1 receptor (Rattus norvegicus, UniProt P31390); assay: Displacement of [3H]histamine from rat H1R
Sequence of Histamine H1 receptor (Rattus norvegicus, UniProt P31390) (P31390 whole entry): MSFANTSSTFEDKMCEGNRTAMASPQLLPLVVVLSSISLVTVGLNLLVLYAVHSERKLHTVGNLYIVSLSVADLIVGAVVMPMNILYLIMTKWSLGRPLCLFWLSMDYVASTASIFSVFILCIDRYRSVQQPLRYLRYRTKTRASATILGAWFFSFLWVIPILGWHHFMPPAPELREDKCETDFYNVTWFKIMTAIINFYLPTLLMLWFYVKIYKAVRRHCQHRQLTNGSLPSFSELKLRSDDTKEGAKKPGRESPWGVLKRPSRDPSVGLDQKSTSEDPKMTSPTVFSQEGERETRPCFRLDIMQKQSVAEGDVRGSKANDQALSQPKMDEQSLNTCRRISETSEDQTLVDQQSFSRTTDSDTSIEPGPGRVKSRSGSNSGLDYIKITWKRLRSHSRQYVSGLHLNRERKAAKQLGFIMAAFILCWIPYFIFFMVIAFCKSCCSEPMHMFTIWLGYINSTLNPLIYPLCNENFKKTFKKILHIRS

Sequence of Histamine H1 receptor (Homo sapiens, UniProt P35367) (P35367 whole entry): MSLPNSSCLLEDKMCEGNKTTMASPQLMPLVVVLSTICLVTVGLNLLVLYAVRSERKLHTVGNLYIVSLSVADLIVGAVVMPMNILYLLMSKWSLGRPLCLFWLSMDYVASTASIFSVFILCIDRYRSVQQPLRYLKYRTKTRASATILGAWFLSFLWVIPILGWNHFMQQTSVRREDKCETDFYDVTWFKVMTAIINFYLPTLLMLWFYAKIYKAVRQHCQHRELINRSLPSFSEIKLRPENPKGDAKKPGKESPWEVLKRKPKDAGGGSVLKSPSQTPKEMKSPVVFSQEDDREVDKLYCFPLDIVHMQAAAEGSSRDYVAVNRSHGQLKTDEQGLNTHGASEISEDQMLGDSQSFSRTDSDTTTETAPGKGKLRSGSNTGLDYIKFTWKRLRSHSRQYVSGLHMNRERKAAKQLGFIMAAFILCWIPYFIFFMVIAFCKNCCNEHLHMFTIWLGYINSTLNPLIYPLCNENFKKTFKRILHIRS
Sequence of Histamine H3 receptor (Homo sapiens, UniProt Q9Y5N1) (Q9Y5N1 whole entry): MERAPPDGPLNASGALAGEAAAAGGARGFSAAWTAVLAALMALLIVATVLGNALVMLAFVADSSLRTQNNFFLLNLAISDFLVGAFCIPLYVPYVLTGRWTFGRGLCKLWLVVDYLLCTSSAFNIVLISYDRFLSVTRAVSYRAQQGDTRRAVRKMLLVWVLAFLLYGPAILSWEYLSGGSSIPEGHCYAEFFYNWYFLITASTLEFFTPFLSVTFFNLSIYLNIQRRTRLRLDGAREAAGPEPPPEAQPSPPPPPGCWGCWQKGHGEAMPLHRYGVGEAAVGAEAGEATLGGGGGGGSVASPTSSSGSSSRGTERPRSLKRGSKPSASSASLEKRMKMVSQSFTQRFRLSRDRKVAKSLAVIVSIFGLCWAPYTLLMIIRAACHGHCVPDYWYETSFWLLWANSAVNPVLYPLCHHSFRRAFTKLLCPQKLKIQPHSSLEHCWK
Sequence of Histamine H2 receptor (Homo sapiens) (P25021 whole entry): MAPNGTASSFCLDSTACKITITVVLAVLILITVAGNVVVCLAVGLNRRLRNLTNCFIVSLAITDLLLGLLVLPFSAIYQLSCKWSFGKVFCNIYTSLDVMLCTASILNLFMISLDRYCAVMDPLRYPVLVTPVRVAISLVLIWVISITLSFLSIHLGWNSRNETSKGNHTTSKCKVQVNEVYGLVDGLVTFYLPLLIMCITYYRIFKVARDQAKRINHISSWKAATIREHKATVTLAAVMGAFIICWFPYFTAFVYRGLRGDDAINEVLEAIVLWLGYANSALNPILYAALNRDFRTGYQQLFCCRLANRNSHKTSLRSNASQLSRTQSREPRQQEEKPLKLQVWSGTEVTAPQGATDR
Sequence of Histamine H3 receptor (Mus musculus, UniProt P58406) (P58406 whole entry): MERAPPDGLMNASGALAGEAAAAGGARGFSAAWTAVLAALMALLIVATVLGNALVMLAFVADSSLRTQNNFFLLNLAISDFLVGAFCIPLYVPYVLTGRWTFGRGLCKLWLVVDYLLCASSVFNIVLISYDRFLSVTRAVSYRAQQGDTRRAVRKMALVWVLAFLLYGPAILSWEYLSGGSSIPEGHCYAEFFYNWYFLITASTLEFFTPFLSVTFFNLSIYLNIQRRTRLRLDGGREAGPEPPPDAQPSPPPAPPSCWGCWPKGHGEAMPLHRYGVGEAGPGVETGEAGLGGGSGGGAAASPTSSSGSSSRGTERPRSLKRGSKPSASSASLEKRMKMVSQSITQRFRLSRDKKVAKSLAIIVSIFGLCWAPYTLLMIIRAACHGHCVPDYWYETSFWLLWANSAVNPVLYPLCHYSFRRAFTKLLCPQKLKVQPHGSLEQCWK
Sequence of Histamine H3 receptor (Rattus norvegicus, UniProt Q9QYN8) (Q9QYN8 whole entry): as the sequence (P58406 whole entry) above, with A15T, T286A, G290A, H387R, V389I counted along it
Sequence of Histamine H4 receptor (Rattus norvegicus, UniProt Q91ZY1) (Q91ZY1 whole entry): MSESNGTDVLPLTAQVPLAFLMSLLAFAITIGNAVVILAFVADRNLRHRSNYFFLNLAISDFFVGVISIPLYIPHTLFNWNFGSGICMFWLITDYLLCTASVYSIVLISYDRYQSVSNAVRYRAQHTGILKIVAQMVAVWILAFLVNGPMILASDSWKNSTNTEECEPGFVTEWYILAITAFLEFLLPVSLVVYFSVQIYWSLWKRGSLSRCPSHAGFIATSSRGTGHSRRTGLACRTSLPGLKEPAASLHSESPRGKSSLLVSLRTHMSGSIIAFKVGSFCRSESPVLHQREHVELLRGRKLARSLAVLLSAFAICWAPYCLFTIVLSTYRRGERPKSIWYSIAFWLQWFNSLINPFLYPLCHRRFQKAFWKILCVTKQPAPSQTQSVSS

IC50 [2] [nM]	Ki [2] [nM]	Ki [3] [nM]	Ki [5] [nM]	SMILES	other results
83	5	6420	5	CN1CCN(c2nc(N)nc3cc(-c4ccco4)ccc23)CC1	Ki [1]: 98 nM; Activity [4]: 51%
46	3	2800	4	CN1CCN(c2nc(N)nc3cc(-c4ccsc4)ccc23)CC1	Ki [1]: 63 nM; Activity [4]: 74%
			6	Nc1nc2c(c(N3CCNCC3)n1)CCC1=C2[C@H]2CCCC[C@H]2O1	
				CN1CCN(C(=O)c2nc3ccc(Cl)cc3[nH]2)CC1	T1/2 [6]: 25.6 min
			6	CN1CCN(c2nc3cc(Cl)c(Cl)cc3[nH]c2=O)CC1	
			676	CC(=O)c1cccc(-c2cccc3c(N4CCN(C)CC4)nc(N)nc23)c1	
			15	CC(=O)c1cccc(-c2ccc3c(N4CCN(C)CC4)nc(N)nc3c2)c1	
106	7	10500	16	Nc1nc(N2CCNCC2)c2ccc(-c3ccco3)cc2n1	Ki [7]: 23 nM; Ki [8]: 174 nM; remaining at 1 h [9]: 83%; Ki [10]: 2560 nM; T1/2 [6]: 4.1 min; Ki [11]: 1070 nM; remaining at 1 h [12]: 80%; remaining at 1 h [13]: 96%; half-life [14]: 412 min; bioavailability [15]: 47%; Ki [16]: 3600 nM

SMILES	IC50 [2] [nM]	Ki [2] [nM]	Ki [3] [nM]	Ki [5] [nM]	other results
CN1CCN(c2ncnc3ccccc23)CC1				328	
CN1CCN(c2nc(N)nc3cc(-c4ccoc4)ccc23)CC1	47	4	7370		Ki [1]: 188 nM; Activity [4]: 54%
Cc1ccc2nc(N)nc(N3CCN(C)CC3)c2c1				649	
CN1CCN(c2nc(N)nc3ccccc23)CC1				32	
CN1CCN(c2ccnc(N)n2)CC1				31	
